Source: PubChem BioAssay (several laboratories)
Compounds with a hit are over-represented: about 4.1% of the library has one in this group of screens.
hERG protect: hERG rescue from dofetilide block, primary screen, cell-based, CHO-hERG, FluxOR thallium flux, dofetilide IC70 | dofetilide IC70 present | activation (rescue from dofetilide block), less the hit threshold, % at 10 µM | actives 0.51% (n = 310,000) | Voltage-gated inwardly rectifying potassium channel KCNH2 (Homo sapiens), Q12809;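 active means activation above the mean of controls blocked by dofetilide plus 5 SD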;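 further: thallium influx through hERG after potassium depolarization seen as dye fluorescence rise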
KCNK3 inh: human KCNK3 channel inhibitors, primary screen, CHO cells, FluxOR thallium flux, B-score; B-score at 10 µM; FluxOR fluorescence; hits give low values; Potassium channel subfamily K member 3 (Homo sapiens), O14649; AID 602410, 2012; actives 0.84% (n = 340,000);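 active means B-score under library mean minus 4 SD, starting fluorescence ratio at most library mean plus 5 SD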;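 further: more negative B-score means stronger inhibition of thallium flux through KCNK3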
KCNQ1 block: inhibitors of human KCNQ1 channel, primary screen, cell-based, thallium flux, high-throughput. Potassium voltage-gated channel subfamily KQT member 1 (Homo sapiens), P51787. actives 1.3% (n = 310,000). CHO-K1 KCNQ1, FluxOR thallium flux fluorescence; hits give high values. B-score at 10 µM;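 active means compounds whose thallium flux B-score, printed positive for inhibition, exceeds three library SD while starting fluorescence stays within three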;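 further: channel opened by potassium depolarization with thallium stimulus after 20 min compound exposure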
KCNK9 block: KCNK9 potassium channel inhibitors, primary screen, HEK293 cells, thallium flux | B-score at 10 µM | FluxOR thallium flux fluorescence; hits give low values | Potassium channel subfamily K member 9 (Homo sapiens), Q9NPC2 | actives 1.2% (n = 310,000) | AID 488922, 2010;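 active means ratio B-score over 3 SD below the library mean, with starting fluorescence within 5 SD of its mean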;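 further: negative B-score means less thallium flux so channel inhibition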
Target sequence (Q9NPC2 whole entry, looked up): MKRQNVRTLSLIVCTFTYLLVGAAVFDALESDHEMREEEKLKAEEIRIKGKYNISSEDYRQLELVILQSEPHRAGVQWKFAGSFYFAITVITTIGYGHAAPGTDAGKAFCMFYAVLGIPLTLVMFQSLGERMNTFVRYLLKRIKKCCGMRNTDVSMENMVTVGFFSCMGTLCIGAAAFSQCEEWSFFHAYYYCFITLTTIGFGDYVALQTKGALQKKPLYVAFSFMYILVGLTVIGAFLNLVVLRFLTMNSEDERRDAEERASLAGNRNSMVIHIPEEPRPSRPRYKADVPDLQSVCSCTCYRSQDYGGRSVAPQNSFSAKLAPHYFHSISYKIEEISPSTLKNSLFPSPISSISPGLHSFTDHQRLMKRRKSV
KCNQ1 pot: potentiators or activators of KCNQ1 channel, primary screen, cell-based, thallium flux, high-throughput; CHO-K1 KCNQ1, thallium flux FluxOR fluorescence; hits give high values; AID 2648, 2010; B-score at 10 µM; actives 0.35% (n = 310,000); Potassium voltage-gated channel subfamily KQT member 1 (Homo sapiens), P51787;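 active means fluorescence ratio B-score, a plate-corrected score, at least three library SD, with initial intensity B-score within 5 SD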
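Assay system: CHO-K1 cells stably expressing KCNQ1. Medium: assay buffer for compound exposure, DMSO matched across wells. Timing: 37 °C overnight plating, 90-min dark dye load, 20-min compound pretreatment. Signal: kinetic FluxOR fluorescence, 10 s baseline plus 110 s post-stimulus.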
KCC2 mod: KCC2 cotransporter modulators, thallium flux, primary screen, cell-based, HEK293 KCC2, FluoZin-2 fluorescence, MLSMR; actives 2.2% (n = 190,000); Solute carrier family 12 member 5 (Homo sapiens), Q9H2X9; B-score of Tl+ flux slope (higher = more flux/activation; lower = inhibition) at 10 µM; KCC2 cells, thallium flux FluoZin-2 fluorescence;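 active means thallium flux slope and its plate-corrected score both differing from the plate sample mean at a set confidence after two filtering rounds, in either direction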;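 further: slope of fluorescence scaled to starting intensity during 10 to 20 s after thallium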
KCNK9 block conf: KCNK9 potassium channel inhibitors, confirmation, HEK293 cells, thallium flux, duplicate | shares compounds with KCNK9 block | FluxOR thallium flux fluorescence | inhibition, % at 10 µM | actives 43% (n = 4,900) | AID 492992, 2010;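 active means thallium signal inhibited by more than 5 SD of the compound-free buffer control wells, on both duplicate plates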;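 further: 0% = assay buffer control wells without compound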
Kir2-1 spec: mouse Kir2.1 channel inhibition, confirmation, selectivity assay for KCNK9 modulator project, cell-based, HEK293, thallium flux | shares compounds with KCNK9 block | inhibition, % at 10 µM | actives 4% (n = 4,900) | AID 492993, 2010 | Kir2.1 cells, FluxOR thallium flux fluorescence;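 active means thallium signal drop more than 5 SD beyond the mean of the no-compound control wells, seen in both duplicate plates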;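 further: signal is fluorescence rise after thallium addition divided by baseline fluorescence; plate controls were assay buffer only for no effect and full block by chlorpromazine control for full effect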
KCNK9 uninduced: thallium flux in non-induced HEK293 cells, confirmation, counter-screen for KCNK9 inhibitor project, cell-based, second counter screen, non-induced KCNK9-HEK293; shares compounds with KCNK9 block; FluxOR thallium flux; inhibition, % at 10 µM; actives 40% (n = 4,900);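 active means thallium signal drop beyond 5 SD of the untreated control mean, on both duplicate plates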;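 further: plate controls were buffer only IC0 wells for no effect and SID17386958 at its maximal inhibitory level for full effect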
An asterisk follows results filed as active; i = inactive; · = no result given.

SMILES	hERG protect	KCNK3 inh	KCNQ1 block	KCNK9 block	KCNQ1 pot	KCC2 mod	KCNK9 block conf	Kir2-1 spec	KCNK9 uninduced
OCC[C@H]1C[C@H](O)[C@@H](O)[C@@]2(CCCO2)O1	-7	i	i	i	i	·	·	·	·
COC(=O)C(C)N(C(=O)c1cccc2ccccc12)c1c(C)cccc1C (stereo not drawn)	-9	i	i	-12*	i	-3.7*	52%*	i	32%*
COc1ccc(S(=O)(=O)N2CCN(C/C=C/c3ccccc3)CC2)cc1F	-14	i	i	i	i	·	i	i	i
CC(=O)Nc1ccc(NC(=O)COC(=O)[C@@H]2CCCN2C(=O)c2cccs2)cc1	·	i	·	·	·	·	·	·	·
CCCC/C(=N\NC(=O)c1ccc(Br)o1)c1ccccc1	-3	i	i	i	i	1.6	·	·	·
COc1ccc(OCc2cc(C(=O)N(C)C3CCOC3)no2)c(Cl)c1 (stereo not drawn)	-7	i	i	i	i	·	·	·	·
CCOc1ccc(NC(=O)CN(C)C(=O)c2cc(C3CC3)nn2-c2ccccc2)cc1OCC	·	i	·	·	·	·	·	·	·
O=C(Cc1noc2ccccc12)NNC(=S)Nc1ccc(Cl)cc1	0	i	i	i	i	-0.92	·	·	·
O=c1ccc(C(F)(F)F)cn1Cc1cc(=O)n2ccsc2n1	0	i	i	i	i	0.84	·	·	·
COc1cc(NC(=O)c2cccc(F)c2)ccc1NC(=O)c1cc2ccccc2o1	-12	i	i	i	i	·	·	·	·
CC(C)CSC1=NSC2=NC(=O)/C(=C\c3ccccc3)C(=N)N12	22*	i	i	i	20*	139*	i	i	i
COc1ccc(NC(=S)N/N=C/c2ccc(F)c(F)c2)cc1	-18	i	i	i	i	1.2	·	·	·
CC(OC(=O)c1cccc(N(C)C)c1)C(=O)N1CCc2ccccc2C1 (stereo not drawn)	·	i	·	·	·	·	·	·	·
Cc1cc2c(=O)n(CC(=O)NCC(=O)N3CCN(Cc4ccccc4)CC3)cnc2s1	-6	i	i	-11*	i	0.55	i	i	i
CCc1ccc(N(CC(=O)NC(C)C)C(=O)CCC(=O)Nc2nccs2)cc1	-2	i	i	i	i	·	·	·	·
CC1CCC(C(C)C)C(OC(=O)CSc2nc(N)cc(=O)[nH]2)C1 (stereo not drawn)	-13	i	i	i	i	-1.3	·	·	·
Cc1cccc(NC(=O)CCNC(=O)c2ccco2)c1C	-5	i	i	i	i	0.43	·	·	·
COC(=O)c1cc2c(ccn2-c2ccc(F)cc2)n1Cc1ccc(C#N)cc1	-5	i	i	-9.5*	i	0.52	38%*	i	32%*
Clc1ccc(CO/N=C/c2c(-c3ccccc3)nc3n2CCS3)c(Cl)c1	-15	i	i	-9.7*	i	0.019	i	i	28%*
Cc1ccc(/C=C/C(O)=C2/C(=O)N(C)C3(C)CC2c2ccccc2O3)cc1 (stereo not drawn)	-10	i	i	-8.3*	i	-1.1	52%*	i	42%*
COCC(=O)Nc1cc(C)cn(Cc2ccccc2Cl)c1=O	-2	i	i	i	i	·	·	·	·
C=C1c2cccc(C(F)(F)F)c2O[C@H](C(=O)OCC)[C@H]1OC	·	i	·	·	·	·	·	·	·
Cc1[nH]n(-c2ccc(Br)cc2)c(=O)c1/C=N/NC(=O)c1ccccc1	-9	i	i	i	i	·	i	i	i
O=C(CN1CCN(c2ccccc2)CC1)N1N=CCC1c1ccccc1 (stereo not drawn)	-9	i	i	i	i	·	·	·	·
Cc1sc2cc3c(c(C(=O)c4ccccc4)[n+]2c1C)-c1cccc2cccc-3c12	-46	·	i	-10*	i	-3.3	41%*	64%*	34%*
SMILES	hERG protect	KCNK3 inh	KCNQ1 block	KCNK9 block	KCNQ1 pot	KCC2 mod	KCNK9 block conf	Kir2-1 spec	KCNK9 uninduced
Cc1nc(=S)c2ccccc2[nH]1	-4	i	i	i	i	·	·	·	·
Cc1ccc(-c2noc(CN(C(=O)C(c3ccccc3)c3ccccc3)C(C)C)n2)cc1	-23	i	i	-12*	i	-1.1	40%*	i	33%*
COc1ccc(N2C(=O)/C(=C\c3ccco3)N=C2SCC(=O)NC(C)C)cc1Cl	-5	i	i	-12*	i	0.64	78%*	i	36%*
Cn1c2ccccc2c(=O)c2cc(C#Cc3ccc(N)cc3)ccc21	-21	i	i	-8.5*	i	·	38%*	i	26%*
CCOC(=O)c1oc2ccccc2c1NC(=O)c1ccccc1OC	-16	i	i	-8.9*	i	·	34%*	i	i
Cc1ccc(S(=O)(=O)NC(C)C(=O)NC2CCCCCC2)cc1 (stereo not drawn)	-6	i	i	i	i	0.0074	·	·	·
O=C(NCC(=O)N(Cc1ccccc1)C(C(=O)NC1CCCCC1)c1ccco1)c1ccco1 (stereo not drawn)	-13	i	i	i	i	1.7	·	·	·
C[C@H](CO)N1C[C@H](C)[C@@H](CN(C)S(C)(=O)=O)Oc2ccc(NC(=O)Nc3ccc4c(c3)OCO4)cc2C1=O	·	i	·	·	·	·	·	·	·
COc1cccc(CNC(=O)C2Cc3ccccc3CN2C(C)=O)c1 (stereo not drawn)	-6	i	i	i	i	·	·	·	·
COc1ccc(C(C)=O)cc1CSc1ccc(S(=O)(=O)N2CCCCC2)cn1	·	i	·	·	·	·	·	·	·
O=C(COC(=O)/C=C/c1ccccc1Cl)NCCNC(=O)COC(=O)/C=C/c1ccccc1Cl	-5	i	i	i	i	·	·	·	·
